ChEMBL document CHEMBL5329147, “Synthesis of tryptanthrin appended dispiropyrrolidine oxindoles and their antibacterial evaluation” (RSC Med Chem, 2023)
Values after ≈ are worked out from the molar mass of the structure shown.

Tests used:
Pseudomonas aeruginosa = assay: Antibacterial activity against Pseudomonas aeruginosa ATCC 27853 assessed as bacterial growth inhibition incubated for 18 to 24 hrs by broth microdilution method; format: functional; details: time 18-24 hrs
Method in brief: (§1)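 CLSI broth microdilution. Overnight starter cultures (single colony, MHBII, 37 °C, shaking 18–24 h) were diluted by OD600 to 10^6 CFU/mL in MHBII. Two-fold dilutions from […] were made from 10 mg/mL DMSO stocks, then incubated 37 °C for 18-24 h. The MIC was the lowest concentration with no visible growth. Three independent runs, duplicate samples.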

Vero = assay: Cytotoxicity against African green monkey Vero cells assessed as cell viability incubated for 72 hrs by MTT assay; format: toxicity, cell-based; details: chlorocebus sabaeus
Method in brief: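 MTT assay on Vero cells, ~10^3 cells/well, 37 °C, 5% CO2. Compound was added at 24 h (100-12.5 μg/mL) for 72 h, then MTT for 4 h at 37 °C. Formazan was dissolved in DMSO and read at 540 nm. CC50 was the lowest concentration giving 50% viability loss. Doxorubicin positive control; triplicate.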

Staphylococcus aureus [1] = assay: Antibacterial activity against methicillin resistant Staphylococcus aureus NRS 191 assessed as bacterial growth inhibition incubated for 18 to 24 hrs by broth microdilution method; format: functional; details: time 18-24 hrs
Method in brief: (§2)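 CLSI broth microdilution in MHBII; overnight starter cultures (single MHA colony, 37 °C, shaking) adjusted by OD600 to 10^6 CFU/mL. Compounds from DMSO stocks (10 mg/mL), two-fold series 64–0.5 mg/L. Incubation 37 °C, 18-24 h. MIC = lowest concentration with no visible growth. Three independent determinations, each in duplicate.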

Acinetobacter baumannii = assay: Antibacterial activity against Acinetobacter baumannii BAA-1605 assessed as bacterial growth inhibition incubated for 18 to 24 hrs by broth microdilution method; format: functional; details: time 18-24 hrs; method in brief: as §1
Staphylococcus aureus [2] = assay: Antibacterial activity against methicillin resistant Staphylococcus aureus NRS 186 assessed as bacterial growth inhibition incubated for 18 to 24 hrs by broth microdilution method; format: functional; details: time 18-24 hrs; method in brief: as §2
Staphylococcus aureus [3] = assay: Antibacterial activity against methicillin resistant Staphylococcus aureus NRS 129 assessed as bacterial growth inhibition incubated for 18 to 24 hrs by broth microdilution method; format: functional; details: time 18-24 hrs; method in brief: as §2
Klebsiella pneumoniae = assay: Antibacterial activity against Klebsiella pneumoniae BAA 1705 assessed as bacterial growth inhibition incubated for 18 to 24 hrs by broth microdilution method; format: functional; details: time 18-24 hrs; method in brief: as §1
[4] = Selectivity ratio of CC50 for African green monkey Vero cells to MIC against Staphylococcus aureus ATCC 29213; format: toxicity, cell-based
Staphylococcus aureus [5] = assay: Antibacterial activity against methicillin resistant Staphylococcus aureus NRS 192 assessed as bacterial growth inhibition incubated for 18 to 24 hrs by broth microdilution method; format: functional; details: time 18-24 hrs; method in brief: as §2
Staphylococcus aureus [6] = assay: Antibacterial activity against vancomycin resistant Staphylococcus aureus […] 12 assessed as bacterial growth inhibition incubated for 18 to 24 hrs by broth microdilution method; format: functional; details: time 18-24 hrs; method in brief: as §2
Staphylococcus aureus [7] = assay: Antibacterial activity against Staphylococcus aureus ATCC 29213 assessed as bacterial growth inhibition incubated for 18 to 24 hrs by broth microdilution method; format: functional; details: time 18-24 hrs; method in brief: as §1
Staphylococcus aureus [8] = assay: Antibacterial activity against vancomycin resistant Staphylococcus aureus […] 4 assessed as bacterial growth inhibition incubated for 18 to 24 hrs by broth microdilution method; format: functional; details: time 18-24 hrs; method in brief: as §2
Staphylococcus aureus [9] = assay: Antibacterial activity against methicillin resistant Staphylococcus aureus NRS 119 assessed as bacterial growth inhibition incubated for 18 to 24 hrs by broth microdilution method; format: functional; details: time 18-24 hrs; method in brief: as §2
Escherichia coli = assay: Antibacterial activity against Escherichia coli ATCC 25922 assessed as bacterial growth inhibition incubated for 18 to 24 hrs by broth microdilution method; format: functional; details: time 18-24 hrs; method in brief: as §1
Staphylococcus aureus [10] = assay: Antibacterial activity against methicillin sensitive Staphylococcus aureus ATCC 29213 assessed as bacterial growth inhibition incubated for 18 to 24 hrs by broth microdilution method; format: functional; details: time 18-24 hrs; method in brief: as §2
Staphylococcus aureus [11] = assay: Antibacterial activity against methicillin resistant Staphylococcus aureus NRS 198 assessed as bacterial growth inhibition incubated for 18 to 24 hrs by broth microdilution method; format: functional; details: time 18-24 hrs; method in brief: as §2
Staphylococcus aureus [12] = assay: Antibacterial activity against methicillin resistant Staphylococcus aureus NRS 193 assessed as bacterial growth inhibition incubated for 18 to 24 hrs by broth microdilution method; format: functional; details: time 18-24 hrs; method in brief: as §2
Staphylococcus aureus [13] = assay: Antibacterial activity against methicillin resistant Staphylococcus aureus NRS 194 assessed as bacterial growth inhibition incubated for 18 to 24 hrs by broth microdilution method; format: functional; details: time 18-24 hrs; method in brief: as §2
Staphylococcus aureus [14] = assay: Synergistic antibacterial activity against Staphylococcus aureus ATCC 29213 assessed as bacterial growth inhibition incubated for 24 hrs in presence of (S)-8''-Bromo-1-ethyl-1'-methyl-2,12''-dioxo-12''H-dispiro[indoline-3,4'-pyrrolidine-2',6''-indolo[2,1-b]quinazoline]-3',3'-dicarbonitrile by checkerboard assay; format: functional
Method in brief: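 Checkerboard in 96-well plates: two-fold serial dilutions, one agent along abscissa, partner antibiotic along ordinate. Wells received ~10⁵ CFU/mL S. aureus ATCC 29213 in MHBII. Incubation 37 °C, 24 h. ΣFIC = FIC A + FIC B, each FIC being combination MIC divided by MIC alone.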

[15] = Staphylococcus aureus, ATCC 29213, read-out: MIC

Compound: CCN1C(=O)[C@@]2(CN(C)C3(c4cc(OC)ccc4-n4c3nc3ccccc3c4=O)C2(C#N)C#N)c2ccccc21 (stereo not given in full)
- MIC (Pseudomonas aeruginosa): > 64 µg/mL
- Activity (Vero): Non-Toxic
- MIC (Staphylococcus aureus [1]): 0.25 µg/mL (≈ 0.473 µM)
- MIC (Acinetobacter baumannii): > 64 µg/mL
- MIC (Staphylococcus aureus [2]): 0.5 µg/mL (≈ 0.946 µM)
- MIC (Staphylococcus aureus [3]): 0.25 µg/mL (≈ 0.473 µM)
- MIC (Klebsiella pneumoniae): > 64 µg/mL
- selectivity ratio [4]: > 80
- MIC (Staphylococcus aureus [5]): 0.5 µg/mL (≈ 0.946 µM)
- MIC (Staphylococcus aureus [6]): 8 µg/mL (≈ 15.1 µM)
- MIC (Staphylococcus aureus [7]; [15]): 0.125 µg/mL (≈ 0.236 µM)
- MIC (Staphylococcus aureus [8]): 0.5 µg/mL (≈ 0.946 µM)
- MIC (Staphylococcus aureus [9]): 0.25 µg/mL (≈ 0.473 µM)
- MIC (Escherichia coli): > 64 µg/mL
- MIC (Staphylococcus aureus [10]): 0.5 µg/mL (≈ 0.946 µM)
- MIC (Staphylococcus aureus [11]): 0.5 µg/mL (≈ 0.946 µM)
- MIC (Staphylococcus aureus [12]): 0.5 µg/mL (≈ 0.946 µM)
- MIC (Staphylococcus aureus [13]): 0.5 µg/mL (≈ 0.946 µM)

Compound: CCN1C(=O)[C@]2(c3ccccc31)C(C(=O)NCC(=O)O)NC1(c3cc(Cl)ccc3-n3c1nc1ccccc1c3=O)C2(C#N)C#N (stereo not given in full)
- MIC (Pseudomonas aeruginosa): > 64 µg/mL
- MIC (Acinetobacter baumannii): > 64 µg/mL
- MIC (Klebsiella pneumoniae): > 64 µg/mL
- selectivity ratio [4]: 10
- MIC (Staphylococcus aureus [7]; [15]): 1 µg/mL (≈ 1.61 µM)
- MIC (Escherichia coli): > 64 µg/mL

Compound: CCN1C(=O)[C@@]2(CN(C)C3(c4cc(I)ccc4-n4c3nc3ccccc3c4=O)C2(C#N)C#N)c2ccccc21 (stereo not given in full)
- MIC (Pseudomonas aeruginosa): > 64 µg/mL
- MIC (Acinetobacter baumannii): > 64 µg/mL
- MIC (Klebsiella pneumoniae): > 64 µg/mL
- MIC (Staphylococcus aureus [7]; [15]): 0.25 µg/mL (≈ 0.4 µM)
- MIC (Escherichia coli): > 64 µg/mL

Compound: CCN1C(=O)[C@@]2(CN(C)C3(c4cc([N+](=O)[O-])ccc4-n4c3nc3ccccc3c4=O)C2(C#N)C#N)c2ccccc21 (stereo not given in full)
- MIC (Pseudomonas aeruginosa): > 64 µg/mL
- MIC (Acinetobacter baumannii): > 64 µg/mL
- MIC (Klebsiella pneumoniae): > 64 µg/mL
- selectivity ratio [4]: < 10
- MIC (Staphylococcus aureus [7]; [15]): 0.25 µg/mL (≈ 0.46 µM)
- MIC (Escherichia coli): > 64 µg/mL

Compound: GENTAMICIN
- MIC (Staphylococcus aureus [7]): 0.25 µg/mL
- MIC (Staphylococcus aureus [14]): 0.25 µg/mL

Compound: CN1C(=O)[C@@]2(CN(C)C3(c4ccccc4-n4c3nc3ccccc3c4=O)C2(C#N)C#N)c2ccccc21 (stereo not given in full)
- MIC (Pseudomonas aeruginosa): > 64 µg/mL
- MIC (Acinetobacter baumannii): > 64 µg/mL
- MIC (Klebsiella pneumoniae): > 64 µg/mL
- MIC (Staphylococcus aureus [7]; [15]): 8 µg/mL (≈ 16.5 µM)
- MIC (Escherichia coli): > 64 µg/mL

Compound: C[C@H]1COc2c(N3CCN(C)CC3)c(F)cc3c(=O)c(C(=O)O)cn1c23 [LEVOFLOXACIN ANHYDROUS]
- MIC (Staphylococcus aureus [1]): 16 µg/mL (≈ 44.3 µM)
- MIC (Staphylococcus aureus [2]): 4 µg/mL (≈ 11.1 µM)
- MIC (Staphylococcus aureus [3]): 0.25 µg/mL (≈ 0.692 µM)
- MIC (Klebsiella pneumoniae): 64 µg/mL (≈ 177 µM)
- MIC (Staphylococcus aureus [5]): 4 µg/mL (≈ 11.1 µM)
- MIC (Staphylococcus aureus [6]): 32 µg/mL (≈ 88.6 µM)
- MIC (Staphylococcus aureus [7]; [15]): 0.125 µg/mL (≈ 0.346 µM)
- MIC (Staphylococcus aureus [7]): 0.25 µg/mL (≈ 0.692 µM)
- MIC (Staphylococcus aureus [8]): > 64 µg/mL
- MIC (Staphylococcus aureus [9]): 16 µg/mL (≈ 44.3 µM)
- MIC (Staphylococcus aureus [14]): 0.125 µg/mL
- MIC (Staphylococcus aureus [10]): 0.125 µg/mL (≈ 0.346 µM)
- MIC (Staphylococcus aureus [11]): 32 µg/mL (≈ 88.6 µM)
- MIC (Staphylococcus aureus [12]): 32 µg/mL (≈ 88.6 µM)
- MIC (Staphylococcus aureus [13]): 0.125 µg/mL (≈ 0.346 µM)

Compound: CCN1C(=O)[C@@]2(CN(C)C3(c4ccccc4-n4c3nc3ccccc3c4=O)C2(C#N)C#N)c2ccccc21 (stereo not given in full)
- MIC (Pseudomonas aeruginosa): > 64 µg/mL
- MIC (Acinetobacter baumannii): > 64 µg/mL
- MIC (Klebsiella pneumoniae): > 64 µg/mL
- MIC (Staphylococcus aureus [7]; [15]): 1 µg/mL (≈ 2.01 µM)
- MIC (Escherichia coli): > 64 µg/mL

Compound: C[C@@H](O)[C@H]1C(=O)N2C(C(=O)O)=C(S[C@@H]3CN[C@H](C(=O)N(C)C)C3)[C@H](C)[C@H]12 [MEROPENEM]
- MIC (Staphylococcus aureus [1]): 64 µg/mL (≈ 167 µM)
- MIC (Staphylococcus aureus [2]): 8 µg/mL (≈ 20.9 µM)
- MIC (Staphylococcus aureus [3]): 4 µg/mL (≈ 10.4 µM)
- MIC (Staphylococcus aureus [5]): 8 µg/mL (≈ 20.9 µM)
- MIC (Staphylococcus aureus [6]): 8 µg/mL (≈ 20.9 µM)
- MIC (Staphylococcus aureus [7]; [15]): 0.063 µg/mL (≈ 0.164 µM)
- MIC (Staphylococcus aureus [8]): 64 µg/mL (≈ 167 µM)
- MIC (Staphylococcus aureus [9]): 64 µg/mL (≈ 167 µM)
- MIC (Staphylococcus aureus [14]): 0.63 µg/mL
- MIC (Staphylococcus aureus [10]): 0.125 µg/mL (≈ 0.326 µM)
- MIC (Staphylococcus aureus [11]): 64 µg/mL (≈ 167 µM)
- MIC (Staphylococcus aureus [12]): 64 µg/mL (≈ 167 µM)
- MIC (Staphylococcus aureus [13]): 1 µg/mL (≈ 2.61 µM)
